Test results: ChEMBL document CHEMBL5316332 (J Med Chem, 2023)
Calls of active or inactive are those of the source. The calls are words filed in the database; no cut-off is given here.

Legend:
[1] = target: T1, Activin receptor type-1 (Homo sapiens) (UniProt Q04771); experiment: Inhibition of ACVR1 (unknown origin) by LanthaScreen TR-FRET assay
T1 sequence (whole entry): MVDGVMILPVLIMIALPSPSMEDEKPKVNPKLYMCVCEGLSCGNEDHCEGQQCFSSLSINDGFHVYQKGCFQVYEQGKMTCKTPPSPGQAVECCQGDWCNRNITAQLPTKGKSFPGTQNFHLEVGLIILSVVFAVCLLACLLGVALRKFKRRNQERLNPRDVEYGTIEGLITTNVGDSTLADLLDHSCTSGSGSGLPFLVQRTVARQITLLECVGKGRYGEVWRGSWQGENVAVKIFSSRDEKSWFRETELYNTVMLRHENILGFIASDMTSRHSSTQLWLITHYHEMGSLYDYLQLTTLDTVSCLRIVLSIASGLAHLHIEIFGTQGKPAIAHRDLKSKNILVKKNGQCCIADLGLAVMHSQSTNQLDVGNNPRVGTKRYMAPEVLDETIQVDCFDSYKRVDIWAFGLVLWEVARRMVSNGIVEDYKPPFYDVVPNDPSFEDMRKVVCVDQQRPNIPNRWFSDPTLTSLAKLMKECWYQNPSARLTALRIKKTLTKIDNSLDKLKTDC
Method in brief: (§1)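 Outsourced SelectScreen profiling using a LanthaScreen TR-FRET binding format, in which a tight-binding tracer is displaced from the kinase.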

HEK293T = experiment: Inhibition of BMP signalling pathway in BMP2-stimulated human HEK293T cells assessed as decrease in SMAD5 phosphorylation at 25 uM preincubated for 30 mins followed by BMP2 stimulation and measured after 15 mins by Western blot analysis; format: cell-based; details: time 45.0 min
Method in brief: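 HEK293T cells, 3 × 10^5 per well, starved overnight in DMEM with 2 mM glycine and 2% heat-inactivated FBS. Pretreated 30 min with inhibitor, then 5 ng/mL BMP2 for 15 min. Lysed in M-PER with protease inhibitors. Western blot for pSMAD1/5, SMAD1, SMAD5 and GAPDH, quantified by densitometry.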

[2] = target: T2, Bone morphogenetic protein receptor type-2 (Homo sapiens) (UniProt Q13873); experiment: Inhibition of human BMPR2 at 1 uM by DiscoveRx Kinomescan method
T2 sequence (whole entry): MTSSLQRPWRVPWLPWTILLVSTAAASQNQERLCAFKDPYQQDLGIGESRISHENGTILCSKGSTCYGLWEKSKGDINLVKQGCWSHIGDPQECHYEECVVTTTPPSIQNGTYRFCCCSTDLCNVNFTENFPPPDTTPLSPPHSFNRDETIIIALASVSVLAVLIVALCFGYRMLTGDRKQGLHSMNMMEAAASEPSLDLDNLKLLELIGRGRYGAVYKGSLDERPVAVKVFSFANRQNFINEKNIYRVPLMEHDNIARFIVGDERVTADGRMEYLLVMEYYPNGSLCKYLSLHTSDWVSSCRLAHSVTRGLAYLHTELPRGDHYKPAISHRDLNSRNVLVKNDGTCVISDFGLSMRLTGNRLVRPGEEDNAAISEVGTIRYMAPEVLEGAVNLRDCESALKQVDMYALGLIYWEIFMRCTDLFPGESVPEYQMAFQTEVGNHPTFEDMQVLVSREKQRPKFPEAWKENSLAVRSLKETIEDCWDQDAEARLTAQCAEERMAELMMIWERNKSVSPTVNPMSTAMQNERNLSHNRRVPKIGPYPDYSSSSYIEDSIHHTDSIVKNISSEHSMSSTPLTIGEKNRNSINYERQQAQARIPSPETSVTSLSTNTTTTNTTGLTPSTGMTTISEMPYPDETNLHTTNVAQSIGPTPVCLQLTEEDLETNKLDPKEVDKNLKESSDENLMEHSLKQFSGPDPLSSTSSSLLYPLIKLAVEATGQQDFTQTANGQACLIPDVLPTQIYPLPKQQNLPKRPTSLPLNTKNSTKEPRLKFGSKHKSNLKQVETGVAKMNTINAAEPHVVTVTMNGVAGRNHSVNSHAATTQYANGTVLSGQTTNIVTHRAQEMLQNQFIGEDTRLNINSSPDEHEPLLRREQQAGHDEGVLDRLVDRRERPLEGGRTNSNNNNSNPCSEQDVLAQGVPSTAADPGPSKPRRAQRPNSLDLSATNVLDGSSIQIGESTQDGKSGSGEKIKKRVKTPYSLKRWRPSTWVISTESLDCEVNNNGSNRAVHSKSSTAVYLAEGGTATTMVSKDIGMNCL
Method in brief: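 Outsourced KINOMEscan panel of 403 kinases, with compound at 1 μM.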

TGF-beta receptor type-1 = target: T3, TGF-beta receptor type-1 (Homo sapiens, UniProt P36897); experiment: Inhibition of TGFBR1 (unknown origin) by LanthaScreen TR-FRET assay; method in brief: as §1
T3 sequence (P36897 whole entry): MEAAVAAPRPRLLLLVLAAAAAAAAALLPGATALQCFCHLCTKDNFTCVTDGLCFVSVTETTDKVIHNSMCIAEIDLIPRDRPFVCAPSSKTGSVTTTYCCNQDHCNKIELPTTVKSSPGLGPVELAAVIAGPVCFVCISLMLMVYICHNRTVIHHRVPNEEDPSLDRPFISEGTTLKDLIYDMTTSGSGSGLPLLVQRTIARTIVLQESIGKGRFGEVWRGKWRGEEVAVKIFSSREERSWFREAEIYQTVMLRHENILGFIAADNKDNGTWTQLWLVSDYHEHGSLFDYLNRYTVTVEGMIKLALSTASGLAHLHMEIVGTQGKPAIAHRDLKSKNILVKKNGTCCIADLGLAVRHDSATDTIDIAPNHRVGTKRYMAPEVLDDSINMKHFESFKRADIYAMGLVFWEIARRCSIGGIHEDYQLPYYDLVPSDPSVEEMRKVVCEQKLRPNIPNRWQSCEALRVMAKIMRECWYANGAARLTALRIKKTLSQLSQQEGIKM

inhibition [1]	inhibition [2]	IC50 (TGF-beta receptor type-1)	SMILES	inhibition (HEK293T)
inactive	–	–	COc1cnc(Nc2cccc(S(N)(=O)=O)c2)nc1N1CCN(c2ccccc2)C(=O)C1	Active
–	Active	> 1000 nM	CNC(=O)[C@@H]1CC[C@@H](n2c(-c3ccc4cnccc4c3)nc3ccc(C(=O)NCc4cccc(C(N)=O)c4)cc32)C1	–
–	–	> 1000 nM	NC(=O)c1cccc(CNC(=O)c2ccc3nc(-c4ccc5cnccc5c4)n(C4CCCC4)c3c2)c1	Active
